# Experimental data: ChEMBL document CHEMBL5058577, “EUbOPEN Chemogenomics Library 2 (Multiplex)” (2022)
# Tested on: U2OS
# Experiment: Multiplex assay against U2OS
# Format: toxicity, cell-based
# Details: human
# Outline: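 Live cells were stained at seeding with Hoechst33342, BioTracker Green Microtubule Cytoskeleton Dye, MitoTracker Red and Annexin V Alexa Fluor 680. Following compound addition, they were imaged on a CQ1 microscope at 37°C and 5% CO2 and gated by CellPathfinder machine learning into Hoechst high-intensity objects or normal cells, with normal cells split into healthy, pyknosed or fragmented nuclei and pyknosed cells into mitotic or apoptotic. Tubulin, mitochondrial-mass and membrane-permeability phenotypes are per cents of healthy-nucleus cells.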
# [1] = 12 h, 1 µM, compound concentration 1 uM, replicate 1
# [2] = 12 h, 1 µM, compound concentration 1 uM, replicate 2
# [3] = 12 h, 10 µM, compound concentration 10 uM, replicate 1
# [4] = 12 h, 10 µM, compound concentration 10 uM, replicate 2
# [5] = 24 h, 1 µM, compound concentration 1 uM, replicate 1
# [6] = 24 h, 1 µM, compound concentration 1 uM, replicate 2
# [7] = 24 h, 10 µM, compound concentration 10 uM, replicate 1
# [8] = 24 h, 10 µM, compound concentration 10 uM, replicate 2
# [9] = 48 h, 1 µM, compound concentration 1 uM, replicate 1
# [10] = 48 h, 1 µM, compound concentration 1 uM, replicate 2
# [11] = 48 h, 10 µM, compound concentration 10 uM, replicate 1
# [12] = 48 h, 10 µM, compound concentration 10 uM, replicate 2
smiles,measurement,setting,value
COc1c(C)cc(NC(=O)c2nn(Cc3ccc(F)cc3)c3c2CN(C(=O)c2ccc[nH]2)C[C@]3(C)C(N)=O)cc1C,Population Apoptotic (%),[1],65%
same,Population Fragmented Nuclei (%),[1],22%
same,Population Healthy Nuclei (%),[1],65%
same,Population Hoechst High Intensity Objects (%),[1],2%
same,Population Membrane Permeable-Phenotype (%),[1],8%
same,Population Mitochondria Different-Phenotype (%),[1],3%
same,Population Mitotic Cells (%),[1],34%
same,Population Normal (%),[1],97%
same,Population Pyknosed Nuclei (%),[1],12%
same,Population Tubulin-Different-Phenotype (%),[1],5%
same,Total Cell Count,[1],247
same,Population Apoptotic (%),[2],83%
same,Population Fragmented Nuclei (%),[2],21%
same,Population Healthy Nuclei (%),[2],72%
same,Population Mitochondria Different-Phenotype (%),[2],12%
same,Population Mitotic Cells (%),[2],16%
same,Population Pyknosed Nuclei (%),[2],6%
same,Population Tubulin-Different-Phenotype (%),[2],9%
same,Total Cell Count,[2],102
same,Population Apoptotic (%),[3],33%
same,Population Fragmented Nuclei (%),[3],26%
same,Population Healthy Nuclei (%),[3],43%
same,Population Hoechst High Intensity Objects (%),[3],9%
same,Population Membrane Permeable-Phenotype (%),[3],77%
same,Population Mitochondria Different-Phenotype (%),[3],90%
same,Population Mitotic Cells (%),[3],66%
same,Population Normal (%),[3],90%
same,Population Pyknosed Nuclei (%),[3],29%
same,Population Tubulin-Different-Phenotype (%),[3],95%
same,Total Cell Count,[3],223
same,Population Apoptotic (%),[4],60%
same,Population Fragmented Nuclei (%),[4],11%
same,Population Healthy Nuclei (%),[4],66%
same,Population Hoechst High Intensity Objects (%),[4],8%
same,Population Membrane Permeable-Phenotype (%),[4],54%
same,Population Mitochondria Different-Phenotype (%),[4],97%
same,Population Mitotic Cells (%),[4],39%
same,Population Normal (%),[4],91%
same,Population Pyknosed Nuclei (%),[4],21%
same,Population Tubulin-Different-Phenotype (%),[4],100%
same,Total Cell Count,[4],119
same,Population Apoptotic (%),[5],67%
same,Population Fragmented Nuclei (%),[5],16%
same,Population Healthy Nuclei (%),[5],71%
same,Population Hoechst High Intensity Objects (%),[5],5%
same,Population Membrane Permeable-Phenotype (%),[5],8%
same,Population Mitochondria Different-Phenotype (%),[5],6%
same,Population Mitotic Cells (%),[5],32%
same,Population Normal (%),[5],94%
same,Population Pyknosed Nuclei (%),[5],12%
same,Population Tubulin-Different-Phenotype (%),[5],7%
same,Total Cell Count,[5],265
same,Population Apoptotic (%),[6],61%
same,Population Fragmented Nuclei (%),[6],17%
same,Population Healthy Nuclei (%),[6],70%
same,Population Hoechst High Intensity Objects (%),[6],0%
same,Population Membrane Permeable-Phenotype (%),[6],7%
same,Population Mitochondria Different-Phenotype (%),[6],2%
same,Population Mitotic Cells (%),[6],38%
same,Population Normal (%),[6],99%
same,Population Pyknosed Nuclei (%),[6],11%
same,Population Tubulin-Different-Phenotype (%),[6],6%
same,Total Cell Count,[6],111
same,Population Apoptotic (%),[7],66%
same,Population Fragmented Nuclei (%),[7],26%
same,Population Healthy Nuclei (%),[7],41%
same,Population Hoechst High Intensity Objects (%),[7],12%
same,Population Membrane Permeable-Phenotype (%),[7],46%
same,Population Mitochondria Different-Phenotype (%),[7],92%
same,Population Mitotic Cells (%),[7],33%
same,Population Normal (%),[7],87%
same,Population Pyknosed Nuclei (%),[7],31%
same,Population Tubulin-Different-Phenotype (%),[7],94%
same,Total Cell Count,[7],216
same,Population Apoptotic (%),[8],65%
same,Population Fragmented Nuclei (%),[8],13%
same,Population Healthy Nuclei (%),[8],53%
same,Population Hoechst High Intensity Objects (%),[8],7%
same,Population Membrane Permeable-Phenotype (%),[8],49%
same,Population Mitochondria Different-Phenotype (%),[8],91%
same,Population Mitotic Cells (%),[8],34%
same,Population Normal (%),[8],92%
same,Population Pyknosed Nuclei (%),[8],33%
same,Population Tubulin-Different-Phenotype (%),[8],91%
same,Total Cell Count,[8],123
same,Population Apoptotic (%),[9],79%
same,Population Fragmented Nuclei (%),[9],18%
same,Population Healthy Nuclei (%),[9],68%
same,Population Hoechst High Intensity Objects (%),[9],2%
same,Population Membrane Permeable-Phenotype (%),[9],4%
same,Population Mitochondria Different-Phenotype (%),[9],3%
same,Population Mitotic Cells (%),[9],20%
same,Population Normal (%),[9],97%
same,Population Pyknosed Nuclei (%),[9],13%
same,Population Tubulin-Different-Phenotype (%),[9],2%
same,Total Cell Count,[9],365
same,Population Apoptotic (%),[10],84%
same,Population Fragmented Nuclei (%),[10],15%
same,Population Healthy Nuclei (%),[10],70%
same,Population Hoechst High Intensity Objects (%),[10],5%
same,Population Membrane Permeable-Phenotype (%),[10],9%
same,Population Mitochondria Different-Phenotype (%),[10],4%
same,Population Mitotic Cells (%),[10],15%
same,Population Normal (%),[10],94%
same,Population Tubulin-Different-Phenotype (%),[10],5%
same,Total Cell Count,[10],152
same,Population Apoptotic (%),[11],84%
same,Population Fragmented Nuclei (%),[11],31%
same,Population Healthy Nuclei (%),[11],24%
same,Population Hoechst High Intensity Objects (%),[11],17%
same,Population Membrane Permeable-Phenotype (%),[11],69%
same,Population Mitochondria Different-Phenotype (%),[11],85%
same,Population Mitotic Cells (%),[11],15%
same,Population Normal (%),[11],82%
same,Population Pyknosed Nuclei (%),[11],44%
same,Population Tubulin-Different-Phenotype (%),[11],90%
same,Total Cell Count,[11],212
same,Population Apoptotic (%),[12],87%
same,Population Fragmented Nuclei (%),[12],22%
same,Population Healthy Nuclei (%),[12],47%
same,Population Hoechst High Intensity Objects (%),[12],9%
same,Population Membrane Permeable-Phenotype (%),[12],50%
same,Population Mitochondria Different-Phenotype (%),[12],81%
same,Population Mitotic Cells (%),[12],12%
same,Population Normal (%),[12],90%
same,Population Pyknosed Nuclei (%),[12],29%
same,Population Tubulin-Different-Phenotype (%),[12],80%
same,Total Cell Count,[12],150
